One series concerns WM-115. Briefly: Cytotoxicity against human WM115 cells after 46 hrs by MTT assay. It counts as functional, cell-based. As to conditions: WM-115, 46 h. The procedure, abridged:
(§1)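 MTT read-out of survival in cells treated with test compound and compared with untreated control cells. IC50 is the concentration that lowers the surviving cell fraction to 50% of control. Values are means (μM) ± standard deviation from 3 experiments, each run in quintuple. Cancer-line IC50s were compared with normal-cell (HUVEC) IC50s by unpaired t-test.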

Series [1] in a line: Lipophilicity, log P of the compound by HPLC analysis. It counts as physicochemical.
The test system of the next series is NALM-6. The series is described as follows: Cytotoxicity against human NALM6 cells after 46 hrs by MTT assay. The conditions noted are these: NALM-6, 46 h. The class given is functional, cell-based. The procedure, abridged: as §1
Another series deals with HL-60. Briefly: Cytotoxicity against human HL60 cells after 46 hrs by MTT assay. It counts as functional, cell-based. The conditions noted are these: HL-60, 46 h. Put shortly:
as §1

In the next series the test system is HUVEC. The series is described as follows: Cytotoxicity against HUVEC after 46 hrs by MTT assay. It counts as cell-based. As to conditions: Homo sapiens. Put shortly: as §1
(In general: Formazan colour is commonly taken as a measure of viable cells.)

For orientation: IC50 means the concentration that inhibits the measured activity by half. Low readings indicate greater potency in that assay, high ones weaker potency in that assay. The logP is the decadic logarithm of the partition coefficient of the neutral form, usually between octanol and water. On to `O=c1c(Cc2cccc(O)c2)coc2ccccc12`, for which the values for the IC50 in the series on WM-115, in the series on NALM-6 and in the series with HL-60 were 17.6 µM, 7.3 µM and 6.3 µM, respectively. Moreover, the logP in series [1] was 3.31.
On to `O=C1C[C@@H](c2ccc(O)cc2)Oc2cc(O)cc(O)c21` [NARINGENIN], for which the figures for the IC50 with WM-115, in the series on NALM-6 and with HL-60 were 525 µM, 426 µM and 414 µM, respectively.
Turning to `O=c1c(Cc2ccc(F)cc2)coc2ccccc12`, the IC50 with WM-115 was 53.2 µM; in the series with NALM-6, 8.2 µM; in the series with HL-60, 19.1 µM. In addition, the logP in series [1] was 4.02.
For `O=C1/C(=C\c2ccccc2)COc2ccccc21` the same measures were 13.5 µM, 5.5 µM, 6.7 µM and 2.89.
For the compound `O=C1/C(=C\c2ccncc2)C(c2ccccc2)Oc2ccccc21` (stereo unspecified), the IC50 with WM-115 came to 4.6 µM; in the series with HUVEC, 5.14 µM; in the series with NALM-6 it was 0.7 µM; in the series on HL-60 it was 1.1 µM. Further, the log partition coefficient (logP) in series [1] is 2.85.
Consider `Cc1ccc(/C=C2\C(=O)c3ccccc3OC2c2ccccc2)cc1` (stereo unspecified), for which the figures for the IC50 in the series with WM-115, in the series with NALM-6 and in the series on HL-60 were 57 µM, greater than 1000 µM and 40.8 µM, respectively. The log partition coefficient (logP) in series [1] stood at 4.39.
`O=C1/C(=C\c2ccccc2)C(c2ccccc2)Oc2ccccc21` (stereo unspecified): the IC50 with WM-115 is 52.6 µM; with NALM-6 it was greater than 1000 µM; with HL-60 it was 27.3 µM. This compound also yielded a logP in series [1] of 3.9.
On to `O=c1c(O)c(-c2ccc(O)c(O)c2)oc2cc(O)cc(O)c12` [QUERCETIN], for which the IC50 in the series with WM-115 was 178 µM; with NALM-6, 77.1 µM; with HL-60, 58 µM.
Consider `O=C1CC(c2ccccc2)Oc2ccccc21` (stereo unspecified) [FLAVANONE], for which the results for the IC50 in the series on WM-115, with NALM-6 and in the series on HL-60 were 71.2 µM, 57.6 µM and 51.1 µM, respectively.
As to `O=C1/C(=C\c2ccc(O)cc2)COc2ccccc21`, the IC50 is 12.1 µM in the series on WM-115, 466 µM in the series on NALM-6 and 6.5 µM with HL-60. The compound further returned a logP in series [1] of 2.92.
With `Cc1ccc(/C=C2/C(=O)c3ccccc3OC2c2ccccc2)cc1` (stereo unspecified), the values for the IC50 in the series with WM-115, in the series with NALM-6 and in the series with HL-60 were 60.1 µM, 51.4 µM and 40.9 µM, respectively. The same compound displayed a logP in series [1] of 4.36.
For `O=C1/C(=C/c2ccccc2)COc2ccccc21` the same measures were 53.7 µM, 6.2 µM, 5.4 µM and 3.07.
Take `O=C1/C(=C/c2ccc(O)cc2)COc2ccccc21`: the values for the half-inhibitory concentration (IC50) with WM-115, in the series with NALM-6 and in the series on HL-60 were 69 µM, 32.3 µM and 5.7 µM, respectively. The compound further returned a lipophilicity (logP) in series [1] of 3.1.
As to `O=C1/C(=C/c2ccccc2)C(c2ccccc2)Oc2ccccc21` (stereo unspecified), the IC50 with WM-115 stood at 59.4 µM; in the series with NALM-6, 29.5 µM; with HL-60, 33.3 µM. Besides, in series [1], the logP stood at 3.9.
In the same order, the values of `O=C1/C(=C\c2ccc(Cl)cc2)C(c2ccccc2)Oc2ccccc21` (stereo unspecified) are 27.4 µM, greater than 1000 µM, greater than 1000 µM and 4.53.
Consider `O=C1CCOc2ccccc21` [CHROMANONE], for which the half-maximal inhibitory concentration (IC50) is greater than 1000 µM in the series with WM-115, 674 µM with NALM-6 and 677 µM with HL-60.
In the case of `O=C1/C(=C/c2ccc(Br)cc2)C(c2ccccc2)Oc2ccccc21` (stereo unspecified), the IC50 came to 25.9 µM in the series with WM-115, 7.23 µM in the series with HUVEC, 6.9 µM with NALM-6 and 5.7 µM in the series with HL-60. Moreover, the logP in series [1] turned out to be 4.46.
For the compound `N#Cc1ccc(Cc2coc3ccccc3c2=O)cc1`, the concentration for half-maximal inhibition (IC50) with WM-115 stood at 6.3 µM; in the series with NALM-6, 4.8 µM; with HL-60 it was 3.8 µM. The same compound returned a log partition coefficient (logP) in series [1] of 3.58.
For `O=c1c(Cc2ccc(O)cc2)coc2ccccc12` the same measures were 57.2 µM, 49.8 µM, 46.7 µM and 3.33.
In the same order, the values of `O=C1/C(=C/c2ccc(Cl)cc2)C(c2ccccc2)Oc2ccccc21` (stereo unspecified) are 52 µM, 7.4 µM, 5.8 µM and 4.46.
As to `O=C1/C(=C/c2ccncc2)C(c2ccccc2)Oc2ccccc21` (stereo unspecified), the IC50 with WM-115 was determined as 6.3 µM; in the series on HUVEC, 5.77 µM; in the series on NALM-6 it was 1.6 µM; with HL-60 it was 0.9 µM. Besides, the log partition coefficient (logP) in series [1] amounted to 2.98.
In the same order, the values of `O=C1/C(=C\c2ccc(Br)cc2)C(c2ccccc2)Oc2ccccc21` (stereo unspecified) are 32.6 µM, 29.1 µM, greater than 1000 µM, greater than 1000 µM and 4.71.
Take `O=C1/C(=C/c2ccccc2)C(c2ccccc2)Oc2ccc(O)cc21` (stereo unspecified): the IC50 with WM-115 was found to be 44.5 µM; in the series with NALM-6, 8.7 µM; in the series on HL-60, 5.8 µM. The compound further came in with a logP in series [1] of 3.5.
Take `O=c1c(Cc2ccc([N+](=O)[O-])cc2)coc2ccccc12`: the 50% inhibitory concentration (IC50) in the series with WM-115 was 6.1 µM; with HUVEC it was 5.4 µM; in the series on NALM-6 it was 5 µM; in the series with HL-60, 2.4 µM. The compound also came in with a logP in series [1] of 3.93.
As to `O=C1/C(=C\c2ccccc2)C(c2ccccc2)Oc2ccc(O)cc21` (stereo unspecified), the values for the half-inhibitory concentration (IC50) in the series on WM-115, in the series on NALM-6 and in the series with HL-60 were 9.1 µM, 58.8 µM and 7.3 µM, respectively. The compound also displayed a log partition coefficient (logP) in series [1] of 3.45.

Values taken from ChEMBL document CHEMBL2401718, “Structure-cytotoxic activity relationship of 3-arylideneflavanone and chromanone (E,Z isomers) and 3-arylflavones” (Bioorg Med Chem Lett, 2013).
